High-throughput results: PubChem, several laboratories
Mcl1-Bid inh: disrupts binding of human Mcl-1 to Bid peptide; TR-FRET Mcl-1/Bid-Dy647 peptide binding, 1536-well; inhibition, % at 21.7 µM; AID 1021; 220,000 compounds, 0.97% hits;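 active = compounds that cut the binding signal by more than half at the single screening dose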;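 note: His-tagged Mcl-1 with europium anti-His antibody binding Bid BH3 peptide; 0% = Mcl-1 plus peptide wells and 100% = peptide-only wells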
Bim-Mcl-1: inhibitors of Bim-Mcl-1 interaction, human | Q07820 | 190,000 compounds, 0.1% hits | inhibition, % at 10 µM | Bead-based flow cytometry, Bim peptide-Mcl-1 binding; in the data active = inhibition above about 40%;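 note: 0% = no compound tracer wells and 100% = peptide blocker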
MCL1-BIM inh: inhibitors of human MCL1 binding to BIM-BH3 peptide | Q07820 | GST-MCL1 / FITC-Bim-BH3 fluorescence polarization | inhibition, % at 10.9 µM | 320,000 compounds, 0.68% hits;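 active = inhibition above the mean inhibition of all tested compounds plus 3 SD, set per campaign, cut at about 40% in these data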;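 note: 0% = DMSO wells and 100% = unlabeled Bim-BH3 peptide control; higher means more loss of mP so more displacement of Bim peptide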
RBBP9 inhibitor: blocks human serine hydrolase RBBP9; inhibition, % at 7.94 µM; recombinant RBBP9, FP-Rh probe fluorescence polarization; 220,000 compounds, 0.2% hits; AID 1515;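 active = inhibition above the campaign mean of all tested compounds plus 3 SD, cut at about 14% in these data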;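 note: plate controls were DMSO wells with RBBP9 for no effect and wells lacking RBBP9 protein for full effect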
Target sequence (O75884 whole entry, looked up): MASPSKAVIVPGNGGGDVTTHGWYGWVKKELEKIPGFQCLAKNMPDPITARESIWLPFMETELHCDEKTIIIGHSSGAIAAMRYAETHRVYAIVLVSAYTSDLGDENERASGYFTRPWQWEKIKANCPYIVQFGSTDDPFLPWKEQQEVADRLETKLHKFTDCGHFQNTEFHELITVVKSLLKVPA
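Measured by – fluorescence polarization · Test system – RBBP9 protein · Input – 2.5 µM RBBP9 dispensing solution, before mixing · Measure – percent inhibition from mP, scaled between DMSO and no-protein wells · Benchmarks – DMSO-treated enzyme wells and wells lacking RBBP9 · Times – preincubation 30 min plus labeling 45 min at 25 °C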
EBV gp42 inh: inhibitors of Epstein-Barr virus glycoprotein 42. inhibition, % (tested at 21.74 µM). Q1HVG2. 220,000 compounds, 0.42% hits. Fluorescence polarization binding assay, mP read-out; in the data active = inhibition above about 50%
Mcl1 Noxa PPI: Mcl-1/Noxa interaction inhibition. Q07820. TR-FRET Mcl-1/Noxa peptide binding, 2 h. inhibition, % at 21.7 µM. 220,000 compounds, 1.5% hits;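 active = compounds that cut the protein-peptide binding signal by more than 50% relative to plate controls in a single-dose test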;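 note: His-tagged Mcl-1 with rhodamine Noxa BH3 peptide and terbium anti-His antibody; 0% = Mcl-1 plus Noxa peptide wells and 100% = peptide-only wells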
Bcl-xL conf: Bcl-xL (human) inhibition, MCL1 counter-screen confirmation; inhibition, % at 10.9 µM; 1,700 compounds, 54% hits; GST-Bcl-xL / FITC-Bim BH3 peptide FP binding; shares compounds with MCL1-BIM inh;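 active = inhibition above a cutoff equal to the mean inhibition of all tested compounds plus 3 SD, cut at about 30% in these data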;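 note: 0% = DMSO wells and 100% = unlabeled Bim BH3 control peptide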
Target sequence (Q07817 whole entry, looked up): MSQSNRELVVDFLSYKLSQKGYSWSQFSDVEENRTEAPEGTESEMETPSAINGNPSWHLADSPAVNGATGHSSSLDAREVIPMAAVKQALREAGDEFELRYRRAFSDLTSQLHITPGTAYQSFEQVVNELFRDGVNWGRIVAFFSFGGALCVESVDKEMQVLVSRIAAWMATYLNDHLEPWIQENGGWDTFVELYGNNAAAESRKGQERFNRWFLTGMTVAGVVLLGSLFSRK
MCL1 BIM confirm: confirmation of human MCL1 and BIM-BH3 interaction inhibitors | inhibition, % at 10.9 µM | shares compounds with MCL1-BIM inh | GST-MCL1 / FITC-Bim-BH3 fluorescence polarization | 1,700 compounds, 61% hits;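 active = inhibition above the average of all tested compounds plus 3 SD, cut at about 40% in these data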;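 note: 0% = DMSO wells and 100% = unlabeled Bim-BH3 control peptide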
* hit, by the source's call; . = no result shown; + = active, no number. This is a sample that favours compounds with a hit; in the whole collection about 2.2% have one here.

SMILES	Mcl1-Bid inh	Bim-Mcl-1	MCL1-BIM inh	RBBP9 inhibitor	EBV gp42 inh	Mcl1 Noxa PPI	Bcl-xL conf	MCL1 BIM confirm
CCCCN1C(C(=O)Nc2ncccn2)=C(O)c2ccccc2S1(=O)=O	.	.	5	.	.	.	.	.
Cc1ccc(C(=O)O)cc1N1C(=O)c2cccc3c([N+](=O)[O-])ccc(c23)C1=O	.	.	102*	.	.	.	47*	76*
CC(=O)[C@]1(O)Cc2c(O)c3c(c(O)c2[C@@H](O[C@H]2C[C@H](N)[C@H](O)[C@H](C)O2)C1)C(=O)c1ccccc1C3=O	.	.	+	.	.	.	+	+
CC(=O)Oc1ccc2c(=O)c(Oc3ccccc3)coc2c1OC(C)=O	-104	0	50*	0	-11	26	20	40
Cc1cc(C)c(C(=O)COC(=O)c2cc([N+](=O)[O-])ccc2N2CCOCC2)cc1C	.	.	-7	.	.	.	.	.
Cc1ccc(OCCOCCn2ccnc2)c(Br)c1	22	-8	44*	-1	-2	9	-8	-22
COc1cccc(-n2c(C)c3c(OC)cccc(=O)c3c2C)c1	-68	0	41*	4	3	33	17	15
Oc1[nH]c2ccccc2c1N=Nc1ccc(F)cc1	-15	0	-191	-12	-122	17	.	.
O=C1C(=Cc2cccn2-c2ccc(O)cc2)C(=O)c2ccccc21	70*	1	199*	2	82*	1	152*	190*
COc1ccccc1OCC(=O)N/N=C/C=C/c1ccc([N+](=O)[O-])o1	-50	-1	41*	0	-1	27	6	18
CCCCn1c(Cn2nc(C(=O)O)c3ccccc3c2=O)nc2cc(S(N)(=O)=O)ccc21	.	.	1	.	.	.	.	.
CCC1Cc2c(nc(N)c3c(N)nc(N4CCOCC4)c(C#N)c23)O1 (configuration not stated)	-19	3	0	-5	-17	7	.	.
Cc1ccc(S(=O)(=O)N(C)C)cc1NC(=O)COC(=O)c1ccc(Cl)cc1	-20	-1	2	-9	-2	-5	.	.
CCCS(=O)(=O)c1cn2cccc(N)c2c1S(=O)(=O)CCC	-66	1	102*	-2	-3	-3	30	21
c1ccc(Nc2nc3ccccc3n3nnnc23)cc1	-5	-2	61*	6	42	1	34*	33
C/C(=N\NC(=O)c1cc(O)ccc1O)c1cccc(NC(=O)c2ccc(Cl)cc2)c1	.	.	48*	.	.	.	28	47*
Cc1cc(C)cc(-n2c(C)cc(/C=N\NC(=O)COc3cccc4cccnc34)c2C)c1	-11	-4	4	-2	2	23	.	.
CCN1CCCC1CNC(=O)C(=O)NCCc1ccc(OC)c(OC)c1 (configuration not stated)	-11	2	-4	5	-11	4	.	.
Cn1cc(CCC(=O)NCc2ccc(Cl)cc2)c2ccccc21	.	.	53*	.	.	.	-1	-6
Cc1cc(C(=O)CSc2nc(N)cc(=O)[nH]2)ccc1F	.	.	10	.	.	.	.	.
O=C(O)C1CCCC2CN3CCc4c([nH]c5ccccc45)C3C(O)C21 (configuration not stated)	.	.	104*	.	.	.	29	31
Cn1c(=O)c2[nH]c(-c3ccccc3)c(O)c2n(C)c1=O	-70	-2	+	0	122*	27	142*	159*
CC(C)(C)c1cc(C(=O)NCCN2CCCC2)cc(C(C)(C)C)c1	-1	1	-17	-2	-9	3	.	.
N=C1/C(=C/c2coc3ccccc3c2=O)C(=O)N=C2SC(c3ccco3)=NN12	-82	.	-52	5	45	46	.	.
O=C(CSc1nnc(-c2ccccc2)c2ccccc12)NCCN1C(=O)CSC1=O	.	.	-4	.	.	.	.	.
